In ChEMBL document CHEMBL1152902, “Synthesis, antifungal activities and 3D-QSAR study of N-(5-substituted-1,3,4-thiadiazol-2-yl)cyclopropanecarboxamides” (2009):

Columns and labels:
Format in all cases: functional
Sclerotinia sclerotiorum = assay: Antifungal activity against Sclerotinia sclerotiorum (Lib.) de Bary at 500 ug/ml relative to control
How it was run: (§1)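 Pot culture test run as in the cited reference, with series compounds screened against five fungi: S. sclerotiorum (Lib.) de Bary, R. solani, F. oxysporum, C. cassiicola and B. cinerea. Culture plates were held at (24 ±1) °C. Commercial fungicides (dimehachlon, jinggangmycin, thiophanate methyl, chlorothalonil, pyrimethanil) served as controls under the same conditions.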

Botrytis cinerea = assay: Antifungal activity against Botrytis cinerea at 500 ug/ml relative to control; how it was run: as §1
Rhizoctonia solani = assay: Antifungal activity against Rhizoctonia solani at 500 ug/ml relative to control; how it was run: as §1
Fusarium oxysporum = assay: Antifungal activity against Fusarium oxysporum at 500 ug/ml relative to control; how it was run: as §1
Corynespora cassiicola = assay: Antifungal activity against Corynespora cassiicola at 500 ug/ml relative to control; how it was run: as §1

Compound	inhibition at 500 µg/mL (Sclerotinia sclerotiorum)	inhibition at 500 µg/mL (Botrytis cinerea)	inhibition at 500 µg/mL (Rhizoctonia solani)	inhibition at 500 µg/mL (Fusarium oxysporum)	inhibition at 500 µg/mL (Corynespora cassiicola)
CCCc1nnc(NC(=O)C2CC2)s1	40%	57.9%	35%	1%	46.6%
COC(=O)NC(=S)Nc1ccccc1NC(=S)NC(=O)OC [THIOPHANATE METHYL]	–	–	–	97%	–
CCc1nnc(NC(=O)C2CC2)s1	51.7%	32.1%	23%	10%	49.7%
O=C(Nc1nnc(C2CC2)s1)C1CC1	26.7%	66.6%	21%	37%	13.3%
O=C(Nc1nnc(-c2ccc([N+](=O)[O-])cc2)s1)C1CC1	43.1%	30.3%	16%	13%	18.6%
N#Cc1c(Cl)c(Cl)c(Cl)c(C#N)c1Cl [CHLOROTHALONIL]	–	–	–	–	86.4%
O=C1CCC(=O)N1c1cc(Cl)cc(Cl)c1 [DIMETHACHLON]	96.7%	–	–	–	–
Cc1ccccc1-c1nnc(NC(=O)C2CC2)s1	37.5%	75.1%	36%	21%	50.8%
Cc1nnc(NC(=O)C2CC2)s1	23%	67.5%	5%	84%	52.4%
O=C(Nc1nncs1)C1CC1	24%	83.7%	37%	17%	22.5%
Cc1cc(C)nc(Nc2ccccc2)n1 [PYRIMETHANIL]	–	99.2%	–	–	–
O=C(Nc1nnc(-c2ccccc2)s1)C1CC1	24%	80.5%	9%	16%	17.4%
CCCCc1nnc(NC(=O)C2CC2)s1	10.3%	26%	44%	2%	21.9%
Cc1cccc(-c2nnc(NC(=O)C3CC3)s2)c1	20%	90.7%	39%	11%	8.38%
O=C(Nc1nnc(-c2ccccc2Cl)s1)C1CC1	25.5%	35.1%	44%	91%	21.4%
COc1ccc(-c2nnc(NC(=O)C3CC3)s2)cc1	33%	79.4%	-9%	12%	33.3%
O=C(Nc1nnc(-c2ccccc2F)s1)C1CC1	23%	67.5%	5%	84%	68.3%
CC(C)c1nnc(NC(=O)C2CC2)s1	47.7%	42%	11%	20%	29.3%
O=C(Nc1nnc(-c2ccc(Cl)cc2)s1)C1CC1	23.9%	13.5%	62%	28%	19.7%
